Measured values taken from ChEMBL document CHEMBL1123437, “Isozyme-specific enzyme inhibitors. 12. C- and N-methylmethionines as substrates and inhibitors of methionine adenosyltransferases of normal and hepatoma rat tissues” (J Med Chem, 1986).
Values joined by “and” are separate entries in the source; they are usually repeats but may differ in a detail not shown here. Identical values can stand only once.

Tests used:
[1] = target: T1, S-adenosylmethionine synthetase (MAT 1 and MAT 2) (Rattus norvegicus) (UniProt P13444+P18298); assay: […](M-T) of rat methionine adenosyl transferase; type: protein assay
How it was run: (§1)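 KM from linear double-reciprocal plots of velocity vs derivative concentration. Conditions: 0.4 mM [14C]ATP, 1.72 × 10^-6 units M-2 (rat kidney) or 1.58 × 10^-6 units M-T (Novikoff hepatoma), 60 min, 37 °C, Tris pH 8.2 with KCl/MgCl2/DTT. [14C]AdoMet derivative separated by paper electrophoresis and counted.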

[2] = target: T1, S-adenosylmethionine synthetase (MAT 1 and MAT 2) (Rattus norvegicus); assay: Substrate activity of compound (4 mM) measured as the rate of conversion of [C14]-ATP to [C14]-Adomet in relation to KM value of methionine with M-T of rat MAT; type: protein assay
How it was run: (§2)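 Kinetics with 0.4 mM [14C]ATP and 1.72 × 10^-6 units M-2 (kidney) or 1.58 × 10^-6 units M-T (hepatoma), 60 min, 37 °C, pH 8.2. Product resolved by paper electrophoresis and counted. KM and Vmax from linear double-reciprocal plots. Vmax expressed relative to L-Met = 100; reported as the relative Vmax/KM ratio.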

[3] = target: T1, S-adenosylmethionine synthetase (MAT 1 and MAT 2) (Rattus norvegicus); assay: Compound (3 mM) was tested for the inhibition of conversion of [14C]methionine to [14C]-AdoMet by M-T (hepatoma tissue) of rat methionine Adenosyltransferase; type: protein assay
How it was run: (§3)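 Radiometric [14C]Met→[14C]AdoMet assay with partially purified rat MAT (M-2 from kidney, 8.6 × 10^-6 units; M-T from Novikoff hepatoma, 7.9 × 10^-6 units). Derivative at 3 mM, 2 mM MgATP, pH 8.2 Tris/KCl/MgCl2/DTT buffer, 37 °C, 10 min. Acid-stopped; supernatant counted on phosphocellulose discs. No-ATP incubations served as controls.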

[4] = target: S-adenosylmethionine synthase isoform type-2 (Rattus norvegicus) (UniProt P18298); assay: Substrate activity of compound (4 mM) measured as the rate of conversion of [C14]-ATP to [C14]-Adomet in relation to KM value of methionine with rat Methionine adenosyltransferase II; how it was run: as §2
Target sequence in this assay (P18298 whole entry, canonical isoform): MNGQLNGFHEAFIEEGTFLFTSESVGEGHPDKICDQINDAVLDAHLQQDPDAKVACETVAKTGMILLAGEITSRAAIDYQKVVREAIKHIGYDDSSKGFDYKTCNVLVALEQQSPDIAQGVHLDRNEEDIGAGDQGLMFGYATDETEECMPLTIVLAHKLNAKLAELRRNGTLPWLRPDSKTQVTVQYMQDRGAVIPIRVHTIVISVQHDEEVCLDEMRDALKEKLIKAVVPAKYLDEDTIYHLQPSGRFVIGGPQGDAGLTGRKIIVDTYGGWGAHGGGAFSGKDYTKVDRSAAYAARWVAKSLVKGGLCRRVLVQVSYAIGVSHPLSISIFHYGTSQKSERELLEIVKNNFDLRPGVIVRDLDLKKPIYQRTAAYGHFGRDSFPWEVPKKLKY

[5] = Ratio of relative Vmax of normal tissue (M-2) form of rat methionine Adenosyltransferase to that of KM of normal tissue(M-2)form of rat methionine Adenosyltransferase; how it was run: as §2
[6] = Ratio of Vmax of normal tissue (M-T) form of rat methionine Adenosyltransferase to that of KM of normal tissue(M-T)form of rat methionine Adenosyltransferase; how it was run: as §2
[7] = target: S-adenosylmethionine synthase isoform type-2 (Rattus norvegicus) (UniProt P18298); assay: Compound (3 mM) was tested for the inhibition of conversion of [14C]methionine to [14C]AdoMet by M-2 (normal tissue) of rat methionine Adenosyltransferase; how it was run: as §3
Target sequence in this assay (P18298 whole entry, canonical isoform): as above

[8] = target: S-adenosylmethionine synthase isoform type-2 (Rattus norvegicus) (UniProt P18298); assay: Substrate activity of compound (4 mM) measured as the rate of conversion of [C14]-ATP to [C14]-Adomet in relation to KM value of methionine rat Methionine adenosyltransferase II; how it was run: as §2
Target sequence in this assay (P18298 whole entry, canonical isoform): as above

[9] = target: S-adenosylmethionine synthase isoform type-2 (Rattus norvegicus) (UniProt P18298); assay: Compound (3 mM) was tested for the inhibition of conversion of [14C]methionine to [14C]AdoMet by rat Methionine adenosyltransferase II; how it was run: as §3
Target sequence in this assay (P18298 whole entry, canonical isoform): as above

[10] = target: T1, S-adenosylmethionine synthetase (MAT 1 and MAT 2) (Rattus norvegicus); assay: Substrate level that produces half the maximal velocity(M-T) of rat methionine adenosyltransferase; type: protein assay; how it was run: as §1
[11] = target: T1, S-adenosylmethionine synthetase (MAT 1 and MAT 2) (Rattus norvegicus); assay: Compound (3 mM) was tested for the inhibition of conversion of [14C]methionine to [14C]-AdoMet by M-T (hepatoma tissue) of rat methionine adenosyltransferase; type: protein assay; how it was run: as §3
[12] = target: T1, S-adenosylmethionine synthetase (MAT 1 and MAT 2) (Rattus norvegicus); assay: Substrate activity as rate of conversion of [C14]-ATP to [C14]-Adomet in relation to KM value of methionine with M-T of rat methionine adenosyltransferase; type: protein assay; how it was run: as §2
[13] = tested on: CSCC(C)C(N)C(=O)O; assay: (§4) Substrate activity with […] form of rat methionine Adenosyltransferase; type: protein assay
[14] = tested on: CSCC[C@H](N)C(=O)O; assay: as §4; type: protein assay
[15] = tested on: CSCC[C@](C)(N)C(=O)O; assay: (§5) Substrate activity with […] (M-T) form of rat methionine adenosyltransferase; type: protein assay
[16] = tested on: CSC[C@@H](C)C(N)C(=O)O; assay: as §5; type: protein assay
[17] = tested on: CSC(C)C[C@@H](N)C(=O)O; assay: (§6) Substrate activity with rat Methionine adenosyltransferase II
[18] = tested on: CSCC(C)C(N)C(=O)O; assay: as §6
[19] = tested on: CSCC[C@H](N)C(=O)O; assay: as §6
[20] = tested on: CS[C@H](C)C[C@H](N)C(=O)O; assay: as §6
[21] = target: S-adenosylmethionine synthase isoform type-2 (Rattus norvegicus) (UniProt P18298); assay: Substrate activity with normal tissue form of rat Methionine adenosyltransferase II
Target sequence in this assay (P18298 whole entry, looked up, canonical isoform): as the sequence (P18298 whole entry, canonical isoform) above

[22] = target: T1, S-adenosylmethionine synthetase (MAT 1 and MAT 2) (Rattus norvegicus); assay: Compound (3 mM) was tested for the inhibition of conversion of [14C]methionine to [14C]AdoMet by M-T (hepatoma tissue) of methionine adenosyltransferase; type: protein assay; how it was run: as §3
[23] = target: T1, S-adenosylmethionine synthetase (MAT 1 and MAT 2) (Rattus norvegicus); assay: Substrate level that produces half the maximal velocity(M-2) of rat methionine adenosyltransferase; type: protein assay; how it was run: as §1
[24] = target: S-adenosylmethionine synthase isoform type-2 (Rattus norvegicus) (UniProt P18298); assay: Substrate activity of compound (4 mM) measured as the rate of conversion of [C14]-ATP to [C14]-Adomet in relation to KM value of methionine of rat Methionine adenosyltransferase II; how it was run: as §2
Target sequence in this assay (P18298 whole entry, canonical isoform): as above

[25] = target: T1, S-adenosylmethionine synthetase (MAT 1 and MAT 2) (Rattus norvegicus); assay: Substrate level that produces half the maximal velocity(M-2) of rat methionine adenosyl transferase; type: protein assay; how it was run: as §1
[26] = target: T1, S-adenosylmethionine synthetase (MAT 1 and MAT 2) (Rattus norvegicus); assay: Substrate activity with […](M-Tform of rat methionine adenosyltransferase; type: protein assay; conditions: concentration not given here
How it was run: (§7)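 Derivative at 4 mM with [14C]ATP and 1.6 × 10^-5 units rat MAT, 1 h at 37 °C. [14C]AdoMet derivative separated by paper electrophoresis (pH 5.0 acetate) and counted. Result given as cpm per 10 µL above a control lacking the derivative. At least twice control counts scored as substrate activity.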

[27] = target: S-adenosylmethionine synthase isoform type-2 (Rattus norvegicus) (UniProt P18298); assay: Rate of conversion of [C14]-ATP to [C14]-Adomet in relation to KM value of methionine with Methionine adenosyltransferase II; how it was run: as §2
Target sequence in this assay (P18298 whole entry, canonical isoform): as above

[28] = target: S-adenosylmethionine synthase isoform type-2 (Rattus norvegicus) (UniProt P18298); assay: as §6; conditions: concentration not given here; how it was run: as §7
[29] = target: T1, S-adenosylmethionine synthetase (MAT 1 and MAT 2) (Rattus norvegicus); assay: Rate of conversion of [C14]-ATP to [C14]-Adomet in relation to KM value of methionine with methionine adenosyltransferase; type: protein assay; how it was run: as §2

S-adenosylmethionine synthase isoform type-2 (Rattus norvegicus), P18298, sequence (P18298 whole entry, canonical isoform): as above
S-adenosylmethionine synthetase (MAT 1 and MAT 2) (Rattus norvegicus) (from UniProt P13444+P18298), sequence (P18298 whole entry, looked up): as the sequence (P18298 whole entry, canonical isoform) above
S-adenosylmethionine synthetase (MAT 1 and MAT 2) (Rattus norvegicus) (from UniProt P13444+P18298), sequence (P13444 whole entry, looked up): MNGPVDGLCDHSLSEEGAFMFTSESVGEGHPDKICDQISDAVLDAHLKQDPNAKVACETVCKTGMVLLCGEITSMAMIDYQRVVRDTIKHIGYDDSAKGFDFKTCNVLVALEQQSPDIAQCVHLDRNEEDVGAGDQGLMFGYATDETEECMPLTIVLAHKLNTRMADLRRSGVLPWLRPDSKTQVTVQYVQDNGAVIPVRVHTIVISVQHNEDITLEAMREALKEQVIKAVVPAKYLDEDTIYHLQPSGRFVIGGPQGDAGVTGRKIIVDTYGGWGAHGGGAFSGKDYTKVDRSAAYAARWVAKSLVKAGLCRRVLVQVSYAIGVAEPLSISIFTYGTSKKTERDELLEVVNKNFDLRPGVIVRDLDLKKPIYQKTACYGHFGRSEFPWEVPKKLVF

| Substrate activity [4] [c.p.m.] | Ratio [5] | inhibition [9] [%] | inhibition [11] [%] | Substrate activity [12] [c.p.m.] | Compound | also measured |
| --- | --- | --- | --- | --- | --- | --- |
|  |  | 15 | 8.7 | 348 | CSC[C@@H](C)C(N)C(=O)O (stereo partly drawn) | Substrate activity [24]: 38 c.p.m.; Relative Vmax [10]: 37; Ratio [6]: 1.8 |
| 333 | 0.9 | 21 | 15 | 381 | CSC[C@@H](C)[C@@H](N)C(=O)O | Relative Vmax [25]: 26 |
| 506 | 1.9 | 24 | 15 | 731 | CS[C@H](C)C[C@H](N)C(=O)O | Relative Vmax [23]: 27 |
| -9 |  | 2.9 | 0 | 36 | CN[C@@H](CCSC)C(=O)O |  |
|  | 20000 |  |  |  | CSCC[C@H](N)C(=O)O | Relative Vmax [1]: 100; Ratio [6]: 6400 |

Second part, the compound before the results:

| Compound | Substrate activity [4] [c.p.m.] | Ratio [5] | inhibition [9] [%] | inhibition [11] [%] | Substrate activity [12] [c.p.m.] | also measured |
| --- | --- | --- | --- | --- | --- | --- |
| CSCC(C)C(N)C(=O)O (stereo not drawn) | 838 | 4.4 |  |  |  | Relative Vmax [1]: 27 and 12; Substrate activity [2]: 701 c.p.m.; inhibition [3]: 65%; Ratio [6]: 8.6; inhibition [7]: 68% |
| CSCC[C@](C)(N)C(=O)O |  |  | 15 | 11 | 241 | Substrate activity [8]: 49 c.p.m.; Relative Vmax [10]: 27; Ratio [6]: 1.3 |
| S-adenosylmethionine synthetase (MAT 1 and MAT 2) (Rattus norvegicus) (from UniProt P13444+P18298) |  |  |  |  |  | Km [13]: 1.4 mM; Km [14]: 0.0156 mM; Km [15]: 21 mM; Km [16]: 20 mM |
| S-adenosylmethionine synthase isoform type-2 (Rattus norvegicus), P18298 |  |  |  |  |  | Km [17]: 10 mM; Km [18]: 6.1 mM; Km [19]: 0.005 mM; Km [20]: 14 mM; Km [21]: 29 mM |
| CSC[C@@H](C)[C@H](N)C(=O)O | -10 |  | 17 | 6.6 | 191 |  |
| CSCC[C@@](C)(N)C(=O)O | 41 |  |  |  | 40 | inhibition [22]: 3.7%; inhibition [7]: 4.8% |
| CSC(C)C[C@@H](N)C(=O)O (stereo partly drawn) | 624 | 2.6 | 29 | 24 | 272 | Relative Vmax [23]: 26 |
| CS[C@@H](C)C[C@@H](N)C(=O)O | 30 |  |  | 14 | 173 | inhibition [7]: 9.7% |
| CCCCN[C@@H](CCSC)C(=O)O | -15 |  | 0 |  | 13 | inhibition [22]: 0% |
| CNCCC(N)C(=O)O (stereo not drawn) |  |  |  |  |  | inhibition [26]: 0%; Substrate activity [27]: 37 cpm; inhibition [28]: 6.6%; Substrate activity [29]: 33 cpm |
